Assay outcomes: PubChem, The Scripps Research Institute Molecular Screening Center
SIAE inh = inhibitors of human sialic acid acetylesterase SIAE | SIAE FP-Rh probe binding, fluorescence polarization | AID 1053197 | 370,000 compounds, 0.69% hits | inhibition, % at 9.66 µM;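 active = inhibition above a cutoff: mean of compounds within the control limits plus 3 SD of those, cut at about 17% in these data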;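 note: 0% = plate median of compound wells and 100% = probe without SIAE protein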
Target sequence (Q9HAT2 whole entry, looked up): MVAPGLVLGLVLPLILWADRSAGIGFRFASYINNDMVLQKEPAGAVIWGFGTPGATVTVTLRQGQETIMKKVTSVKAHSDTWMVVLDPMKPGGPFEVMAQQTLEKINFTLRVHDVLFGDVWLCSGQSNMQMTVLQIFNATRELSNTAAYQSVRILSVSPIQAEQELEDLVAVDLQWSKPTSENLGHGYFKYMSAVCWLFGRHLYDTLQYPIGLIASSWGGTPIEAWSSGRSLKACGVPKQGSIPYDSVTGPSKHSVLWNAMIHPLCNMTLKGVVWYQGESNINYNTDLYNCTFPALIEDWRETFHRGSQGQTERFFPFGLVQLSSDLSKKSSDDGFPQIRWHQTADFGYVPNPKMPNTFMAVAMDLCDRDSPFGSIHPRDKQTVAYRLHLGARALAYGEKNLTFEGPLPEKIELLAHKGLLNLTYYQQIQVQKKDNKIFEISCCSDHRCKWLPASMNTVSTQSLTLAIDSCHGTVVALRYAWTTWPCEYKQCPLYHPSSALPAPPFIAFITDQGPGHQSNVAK
PRMT1 inh = inhibitors of human PRMT1. recombinant PRMT1, activity-based probe fluorescence polarization. inhibition, % at 2.79 µM. Q99873. 370,000 compounds, 1.3% hits. AID 652257;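 active = inhibition above about 21% made by adding two undisclosed values, limit read from the data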
rCAG binder = binds r(CAG) RNA repeats | AID 651821 | r(CAG) RNA repeat, TO-PRO-1 dye displacement fluorescence | inhibition, % at 3 µM | 370,000 compounds, 1.3% hits;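 active = inhibition above the plate cutoff, the mean of all test compounds on that plate plus 3 SD, cut at about 35% in these data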;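 note: 0% = DMSO alone and 100% = 100 µM mitoxantrone as full dye displacement; higher means more dye released from RNA so lower well fluorescence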
mABHD4 FP = inhibits mouse alpha/beta hydrolase domain 4. Q8VD66. purified mABHD4, FP-Rh probe fluorescence polarization. inhibition, % at 8.92 µM. 370,000 compounds, 0.54% hits. AID 720543;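 active = inhibition exceeding the mean over every tested compound plus 3 SD, cut at about 30% in these data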;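 note: 0% = plate median of compound wells and 100% = S159A mutant with DMSO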
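Test system: mouse ABHD4 enzyme, wild type. Reagent: FP-Rh fluorescent activity-based probe, added after compound pre-incubation. Timing: pre-incubation 45 min, probe exposure 60 min, at 25 °C. Technique: FP readout, ex 525 nm / em 598 nm. Benchmarks: high control S159A mutant with DMSO, low control median of compound wells.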
HTRA1 inhibitor = HTRA1 (human) protease inhibition | Q92743 | recombinant HTRA1, FP-rhodamine activity-based probe, fluorescence polarization | inhibition, % at 5.96 µM | 340,000 compounds, 0.5% hits | AID 504803; in the data active = inhibition above about 36%;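 note: 0% = enzyme with DMSO and 100% = wells lacking enzyme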
rCAG binder conf = r(CAG) RNA repeat binding, confirmation; shares compounds with rCAG binder; inhibition, % at 3 µM; TO-PRO-1 dye displacement fluorescence; AID 652065; 4,300 compounds, 70% hits;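 active = inhibition above a per-plate cutoff, the mean inhibition of sample wells plus 3 SD, cut at about 35% in these data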;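 note: loss of TO-PRO-1 fluorescence as compound displaces dye from 1x1 AA loop RNA; 0% = DMSO only wells and 100% = 100 µM mitoxantrone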
dCAG dye counter = counter-screen for rCAG RNA binders: DNA CAG dye complex inhibitors | d(CAG) DNA oligo TO-PRO-1 dye displacement, fluorescence | shares compounds with rCAG binder | AID 652068 | inhibition, % at 3 µM | 4,300 compounds, 94% hits;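 active = inhibition above its plate's cutoff, the mean test-well inhibition plus 3 SD, cut at about 4.8% in these data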;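 note: 0% = DNA dye mix with DMSO and 100% = 100 µM mitoxantrone; hits displace the dye from DNA and so lower well fluorescence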
DNA CAG DR = counter-screen for rCAG binders: inhibitors of DNA CAG TO-PRO-1 complex; shares compounds with rCAG binder; DNA CAG/GTC duplex TO-PRO-1 dye displacement fluorescence; IC50, µM; 250 compounds, 20% hits; AID 686960; in the data active = IC50 below about 10 µM
Active calls of the source: *; · = no result given. Rows were chosen to be rich in hits. Some 3.3% of all compounds tested hit in one or more screens of this group.

SMILES	SIAE inh	PRMT1 inh	rCAG binder	mABHD4 FP	HTRA1 inhibitor	rCAG binder conf	dCAG dye counter	others
O=S(=O)(/N=C(/Nc1ccc(Cl)c(S(=O)(=O)Nc2ccccc2Cl)c1)c1ccc(F)cc1)c1ccccc1	-64.9	0.7	65.8*	-63.5	-39.8	70.9*	26.1*	DNA CAG DR=>29.9
Cc1ccc2c(c1)c(CC(=O)Nc1ccc(C)c(F)c1)c(C(=O)O)n2C	-0.9	0.9	48.8*	10.8	-26.2	44.4*	13.0*
CCCCC(=O)Oc1c(S(=O)(=O)c2ccc(C)cc2)c(C)nn1C(C)(C)C	-2.6	8.7	-4.9	-17.2	-14.1	·	·
O=C(COC(=O)c1cccnc1)c1ccc(Cl)c(Cl)c1	-2.8	6.9	3.3	-3.1	-2.4	·	·
Cc1ccc(C)c(NC(=S)N2CCN(c3ccccn3)CC2)c1	-1.4	0.8	-5.5	10.1	-0.7	·	·
CCOC(=O)c1ccc(N2CSC3=C(C#N)C(c4ccc(OC)cc4OC)CC(=O)N3C2)cc1 (stereo unspecified)	2.7	9.4	21.3	8.1	0.8	·	·
CCOC(=O)c1c(CN2CCCCC2)n(C)c2cc(Br)c(O)c(CN(C)C)c12	·	·	·	·	-4.3	·	·
Cc1cc(C(=O)CN2c3cccc4cccc(c34)S2(=O)=O)c(C)n1C	11.4	19.0	37.9*	11.8	5.9	12.2	8.6*
O=S(=O)(N/N=C1/CC(c2ccccc2)Oc2ccccc21)c1ccccc1 (stereo unspecified)	0.5	0.5	35.6*	-22.1	-3.6	32.0	9.6*
O=C(CCN1C(=O)S/C(=C\c2ccc(F)cc2)C1=O)Nc1ccc(C(=O)O)c(O)c1	1.6	5.2	68.5*	-18.6	-8.8	43.2*	11.4*
Cc1ccc2[nH]c(C(=O)N/N=C/c3ccccc3C(=O)O)c(-c3ccccc3)c2c1	-3.9	2.7	54.8*	4.8	-19.6	36.0*	9.0*
CC(Nc1cc(N2CCN(S(C)(=O)=O)CC2)ccc1[N+](=O)[O-])c1ccccc1 (stereo unspecified)	-0.6	1.6	7.8	-3.7	-21.1	·	·
Cc1ccc(S(=O)(=O)C(C#N)c2nc3ccccc3nc2N2CCC(C)CC2)cc1 (stereo unspecified)	5.7	4.5	-1.2	8.7	10.2	·	·
COCc1[nH]nc2c1C(c1cccc(C(F)(F)F)c1)N(c1ccccc1)C2=O (stereo unspecified)	0.9	2.6	-1.2	0.0	·	·	·
CCCCNC(=O)c1onc(CSc2ccc(C(C)C)cc2)c1C(=O)O	0.8	2.0	51.4*	-34.7	-18.0	47.5*	11.4*
Cc1cc(Br)cn2c(Cc3ccccc3C(F)(F)F)c(-c3cccc(Br)c3)nc12	-13.7	10.3	46.9*	-44.6	·	6.9	2.9
COc1ccc(Nc2nc(-c3cccs3)cs2)c(OC)c1	9.7	7.3	13.4	5.9	18.0	·	·
C[C@H](O)[C@@H]1CN2CCc3c([nH]c4cccc(-c5ccccc5)c34)[C@@H]2C[C@@H]1N(C)C(=O)c1ccco1	-2.8	6.8	8.7	-0.1	·	·	·
CCc1c(C)sc(NC(=O)c2cc(-c3ccco3)on2)c1C#N	-5.6	5.0	39.9*	9.8	-8.7	28.1	6.5*
COC(=O)[C@]12C[C@H](CC(=O)NCc3cccc(C(F)(F)F)c3)C(=O)N(Cc3ccccc3)C1=C[C@H](C(C)C)O[C@@H]2C1CC1	-3.2	1.3	0.6	-5.5	·	·	·
CCc1nnc(NS(=O)(=O)c2ccc(N=Cc3c(C)[nH]n(-c4ccc(C)c(C)c4)c3=O)cc2)s1	-8.7	0.2	55.4*	-6.1	0.1	84.6*	57.4*
O=[N+]([O-])c1cccc(NC(=S)Nc2nc(-c3ccccc3Cl)cs2)c1	-14.9	0.2	39.1*	-6.1	-28.6	36.1*	27.8*
O=C(CSc1nc2[nH]c(=O)cc(O)c2s1)Nc1ccc(Cl)c(C(F)(F)F)c1	-23.5	3.6	40.7*	16.7	-17.6	30.6	10.8*
O=C(CSc1nnc(SCc2cccc3ccccc23)s1)Nc1ccc(S(=O)(=O)Nc2nccs2)cc1	-86.8	-4.5	79.9*	-89.7	·	76.5*	43.1*
COc1ccccc1CCC(=O)Nc1nccs1	-5.2	-1.5	-2.8	2.7	-6.6	·	·
SMILES	SIAE inh	PRMT1 inh	rCAG binder	mABHD4 FP	HTRA1 inhibitor	rCAG binder conf	dCAG dye counter	others
COc1ccc(NC(=O)CN2C(=O)NC(C)(C3CC3)C2=O)cc1S(=O)(=O)N1CCOCC1 (stereo unspecified)	7.5	0.1	9.0	-1.6	3.3	·	·
COc1ccc(-c2nn(-c3ccccc3)cc2/C=N/O)cc1OC	-6.4	0.4	-0.7	-13.5	-16.8	·	·
Cc1ccc2nc(NC(=O)c3ccc(NS(=O)(=O)c4cccs4)cc3)sc2c1	-16.1	-1.2	43.4*	-30.6	-30.0	60.6*	22.6*
CC(C)Cc1nn2c(N)c(/C=C3\C=Nc4ccccc43)c(=O)nc2s1	-20.5	-0.6	37.6*	-5.9	-21.1	61.6*	20.8*
Cc1ccc(-c2cc(C(=O)NN=C/C=C/c3ccco3)[nH]n2)cc1C	-37.0	4.7	28.2	-34.7	·	·	·
O=C1N/C(=N\S(=O)(=O)c2ccccc2)S/C1=C\c1cc([N+](=O)[O-])ccc1O	-39.4	7.5	67.1*	24.8	-0.3	51.8*	11.6*	DNA CAG DR=>29.9
O=C(O)CN1C(=O)/C(=C\c2cccc(OCc3ccc(Cl)cc3Cl)c2)SC1=S	-14.9	2.6	78.6*	-24.8	-112.0	85.3*	57.5*
CCc1nnc(NS(=O)(=O)c2ccc(NC(=S)NC(=O)/C=C/c3ccc([N+](=O)[O-])cc3)cc2)s1	-3.2	1.0	37.5*	-6.8	-0.8	23.3	7.7*
CCc1cc(=O)oc2cc(C)cc(OCC(=O)N[C@@H](CSCc3ccccc3)C(=O)O)c12	6.7	0.1	46.7*	-1.3	-4.6	39.7*	8.3*
N#Cc1ccc(NC(=O)CSc2nc3[nH]c(=O)cc(O)c3s2)cc1	-13.8	8.8	26.0	17.6	-18.9	·	·
Cc1ccc([N+](=O)[O-])cc1S(=O)(=O)Nc1cccc(S(=O)(=O)Nc2ccccc2C(=O)O)c1	-4.8	0.0	45.8*	-8.3	-4.0	37.6*	9.3*
Fc1cccc(Cc2c(-c3cccc(Br)c3)nc3ccc(Br)cn23)c1	-11.7	-1.0	54.6*	-49.1	·	6.6	3.7
CCn1c(COc2cccc(C)c2C)nnc1SCC(=O)Nc1cc(C)on1	-6.3	1.1	-2.4	6.0	·	·	·
